Bioassay records deposited in PubChem BioAssay by several laboratories.
A selection: hits, their analogues and other compounds. The true share with any hit is near 2.3%.
FN deposition inh: inhibitors of fibronectin matrix deposition, primary screen, AH1F cells, Alexa488-fibronectin fluorescence, plate reader; AH1F fibroblasts, overnight; inhibition, % at 12.6 µM; actives 0.086% (n = 350,000); AID 743247, 2014;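 active means mean inhibition across replicates of 30% or more, regardless of how many single replicates reach that level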;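 further: positive control wells lacked labelled fibronectin entirely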
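Assay system: AH1F fibroblast monolayer, labelled fibronectin deposition. Amount: 10000 cells per well. Also added: labelled fibronectin 24 nM. Compound: single-point pinned compound. Incubation: cell attachment 1 h, compound and FN exposure overnight. Detection: fluorescence after three HBSS washes, excitation 485 nm, emission 525 nm. Read-out: inhibition of fibronectin deposition signal.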
LGR2 inh: inhibitors of bursicon-induced LGR2 CRE-luciferase signal, primary screen, cell-based, HEK293, CRE-luciferase reporter, bursicon stimulation; AID 720647, 2013; Drosophila bursicon receptor LGR2 (rickets); actives 0.35% (n = 380,000); bursicon-stimulated, 4 h; inhibition, % at 9.99 µM;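 active means drop in luminescence signal, shown as inhibition above about 50% in the replicate tests, limit read from the data, passing the limit was not always enough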;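 further: agonist challenge used bursicon conditioned medium at about half maximal strength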
TWEAK-Fn14 inh: inhibitors of TWEAK-Fn14 signaling, primary screen, luciferase reporter cells, uHTS. actives 2% (n = 360,000). inhibition, % at 10 µM. TWEAK-stimulated Fn14 reporter cells, luciferase luminescence, 8 h. AID 1159606, 2016; in the data active means inhibition above about 50%
TROY signal inh: inhibitors of TROY-driven NF-kB signaling, primary screen, Q293 LMP1-TROYcd cells, NF-kB luciferase, uHTS; Q293 LMP1-TROYcd NF-kB luciferase reporter, 4 h; inhibition, % at 10 µM; AID 1347056, 2019; actives 0.98% (n = 360,000);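 active means compounds whose plate-normalised and pattern-corrected inhibition of the luciferase reporter signal at the single screening dose is 50% or more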
EWS-Fli block: EWS/Fli-driven NR0B1 reporter inhibitors, primary screen, A673 cells, NR0B1 luciferase, luminescence, MLPCN library | viability-normalised | inhibition, % at 12.6 µM | actives 0.67% (n = 350,000) | AID 651661, 2012;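 active means mean inhibition of at least 50% after viability correction, with every replicate also passing that limit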;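 further: firefly luciferase signal divided by Alamar Blue viability fluorescence both relative to DMSO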
XiGFP reactiv: activators of inactive X chromosome reactivation, primary screen, imaging, XiGFP fibroblasts, GFP high-content imaging, set 2. XiGFP mouse fibroblasts, % GFP-positive cells imaging, 3 d; cells co-treated with 5-aza-dC sensitizer; scaled so ellipticine positive control = 100%. activation, % at 7.58 µM. actives 0.055% (n = 360,000). AID 743238, 2013;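 active means mean normalized replicate activation at least 10% and every replicate at or above 10%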;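 further: 0% = median of on-plate neutral control wells and 100% = ellipticine 6 µM median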
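System: 68-5-11 XiGFP fibroblast line; Timing: 3 days compound exposure; Compound dosing: one concentration, pinned; Benchmarks: positive control ellipticine, 6 µM final; Buffer or medium: DMEM containing 5-aza-dC.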
* hit, by the source's call; . = no result shown.

SMILES	FN deposition inh	LGR2 inh	TWEAK-Fn14 inh	TROY signal inh	EWS-Fli block	XiGFP reactiv
CC(C)=CCc1c(O)cc2oc3c(CC=C(C)C)c(O)c(O)c(CC=C(C)C)c3c(=O)c2c1O	.	.	82*	58*	34	.
C[C@@H]1CN([C@H](C)CO)C(=O)Cc2cc(NC(=O)CCCN(C)C)ccc2O[C@@H]1CN(C)S(=O)(=O)c1ccccc1	-3	-1	.	.	-1	-1
O=C(NCc1ccc(F)cc1)[C@H]1C[C@H]2C(=O)N3CCC[C@H]3C(=O)N2[C@H]1c1ccc(O)cc1	.	.	.	.	1	.
C[C@@H]1CCCCO[C@H](CN(C)S(=O)(=O)c2ccccc2)[C@@H](C)CN([C@@H](C)CO)C(=O)c2cc(NC(=O)Nc3ccccc3)ccc2O1	-3	-2	.	.	13	0
c1ccc(-c2nccc3ccccc23)cc1	2	-14	-4	-2	-2	0
Cc1nc2cc(N3CCN(C)CC3)c(NC(=O)Cc3ccccc3)cc2c(=O)n1Cc1ccccc1	-21	.	87*	59*	.	.
Cc1ccc(NC(=O)c2cnc(N3CCN(c4ccccn4)CC3)c3ccccc23)c(Br)c1	-6	34	93*	68*	23	0
Cc1ccc(C(=O)Nc2nc(-c3ccco3)c(-c3ccco3)s2)o1	4	-11	83*	-7	-5	0
O=C(/C=C/c1ccnc2ccccc12)c1cccs1	12	2	65*	70*	22	0
Cc1noc(C)c1NC(=O)N(C)C[C@@H]1OCCCC[C@H](C)Oc2ccc(N(C)C)cc2C(=O)N([C@H](C)CO)C[C@@H]1C	.	8	.	.	-7	0
O=C(CN1C(=O)c2ccccc2S1(=O)=O)c1ccc(O)c(O)c1	-9	4	48	29	22	0
C[C@@H]1CN([C@H](C)CO)C(=O)c2cc(NC(=O)CCN3CCOCC3)ccc2O[C@H]1CN(C)Cc1ccc(C(F)(F)F)cc1	-1	-14	.	.	.	0
CC(=O)Nc1ccc2nc(C3CC3)n(Cc3ccc(Cl)cc3)c(=O)c2c1	2	-57	-52	-56	-90	0
CCN(Cc1ccc2c(c1)OCCO2)C(=O)CSc1nc(C)nc2sc(C)c(C)c12	12	10	11	58*	5	0
Fc1cccc(F)c1/C=C/c1ccc2ccccc2n1	2	67*	41	15	.	0
CCN(CC)CCCN(Cc1cc2cc3c(cc2[nH]c1=O)OCCO3)C(=O)Nc1ccccc1	.	.	37	78*	.	.
Cc1[nH]n(-c2ccccc2)c(=O)c1N=Nc1cccc(C(=O)O)c1	-4	24	58*	-48	62*	0
COc1ccc(/C=N/Nc2ncnc(Cl)c2N)cc1OC	-1	-6	2	1	-14	0
CCOc1ccc2nc(NC(=O)Nc3ccccc3)sc2c1	.	.	7	-44	.	.
C[C@@H]1CN([C@@H](C)CO)C(=O)c2cc(NC(=O)CCCN(C)C)ccc2O[C@@H](C)CCCCO[C@@H]1CN(C)Cc1ccc2c(c1)OCO2	.	-3	.	.	0	0
COC(=O)c1cc(NC(=O)CN(C)Cc2ccccc2)cc(C(=O)OC)c1	-4	0	86*	14	4	0
CCOC(=O)C1=C(N)N(c2ccccc2)C2=C(C(=O)CCC2)C1c1cccnc1 (stereo unspecified)	0	15	52*	14	.	0
CO[C@H]1CN(C)C(=O)c2ccc(NC(=O)c3cccc(Oc4ccccc4)c3)cc2OC[C@@H](C)NC[C@@H]1C	.	-14	.	.	13	0
C=CCNc1nc(Nc2ccc(OC)c(OC)c2)c2sc(-c3ccccc3)cc2n1	8	31	31	8	56*	1
CC1=CN2C(=N)/C(=C/c3ccc(Sc4ccc(C)cc4)o3)C(=O)N=C2S1	-3	.	-18	-20	-8	0
SMILES	FN deposition inh	LGR2 inh	TWEAK-Fn14 inh	TROY signal inh	EWS-Fli block	XiGFP reactiv
CCCn1c(=O)c(C(=O)Nc2ncccc2O)c(O)c2ccccc21	-4	24	87*	43	8	0
CCCCCCc1cc2cc(S(=O)(=O)c3ccc(Cl)cc3)c(=O)oc2cc1O	-12	8	44	53*	-7	0
Cc1ccc(S(=O)(=O)c2nc(Nc3ccccc3)sc2Cl)cc1	6	-2	46	54*	18	0
Cc1ccc(S(=O)(=O)Nc2ccc3c(c2)C(=O)N([C@@H](C)CO)C[C@@H](C)[C@@H](CN(C)Cc2ccccc2)OCCCC[C@@H](C)O3)cc1	-4	19	.	.	-7	0
Cc1noc(C)c1NC(=O)Nc1ccc2c(c1)CC(=O)N([C@H](C)CO)C[C@H](C)[C@@H](CN(C)S(=O)(=O)c1ccc(F)cc1)O2	.	-1	.	.	-19	0
C[C@H](CO)N1C[C@H](C)[C@@H](CN(C)C(=O)NC2CCCCC2)OCCCC[C@H](C)Oc2ccc(NC(=O)c3ccncc3)cc2C1=O	.	17	.	.	-7	0
COc1cccc(CN(C)C(=O)c2ccc(OCC(=O)Nc3cccc(C(F)(F)F)c3)c(OC)c2)c1	15	9	61*	40	38	0
C[C@@H]1CN([C@H](C)CO)C(=O)c2cc(NC(=O)CCC(F)(F)F)ccc2O[C@@H](C)CCCCO[C@H]1CN(C)S(C)(=O)=O	.	-3	.	.	-1	0
CC(=O)N(C)C[C@@H]1Oc2cc(-c3cccnc3)ccc2S(=O)(=O)N([C@@H](C)CO)C[C@@H]1C	2	-12	.	.	9	0
CCOc1ccc2nc(COC(=O)c3ccncc3)c(C(=O)c3ccccc3)[n+]([O-])c2c1	-1	-47	52*	61*	-46	0
CCOC(=O)c1sc2nc3c(cc2c1N)COC(C(C)C)C3 (stereo unspecified)	3	.	85*	66*	.	.
O=C(C=C=Nc1ccccc1)C(=O)N=C=Cc1ccccc1	8	21	86*	51*	7	0
O=C(C[C@H]1C[C@H]2c3cc(NC(=O)c4cccnc4)ccc3O[C@H]2[C@@H](CO)O1)NC1CCCCC1	.	-5	.	.	2	0
Cc1sc2ncnc(Sc3nnnn3-c3ccccc3)c2c1C	.	66*	101*	67*	.	.
CC(=O)N1CCc2cc(S(=O)(=O)NC(CC(C)C)C(=O)Nc3ccc4c(c3)OCCO4)ccc21 (stereo unspecified)	.	.	57*	8	.	.
O=S(=O)(NCc1ccccc1)c1ccc(Cl)cc1	11	.	-3	1	.	.
Cc1noc(C)c1NC(=O)Nc1ccc2c(c1)C(=O)N([C@H](C)CO)C[C@@H](C)[C@H](CN(C)Cc1ccc(Cl)c(Cl)c1)O2	.	4	.	.	-4	0
